Published values gathered from unrelated publications.
Lines come from different studies, so protocols differ. Converted amounts (≈) assume the structure as drawn.
LCK: Tyrosine-protein kinase Lck (LCK, Homo sapiens, UniProt P06239)
PIP4K2C: Phosphatidylinositol 5-phosphate 4-kinase type-2 gamma (PIP4K2C, Homo sapiens, UniProt Q8TBX8)
MAP3K10: Mitogen-activated protein kinase kinase kinase 10 (MAP3K10, Homo sapiens, UniProt Q02779)

CS(=O)(=NC#N)c1ccccc1Nc1nc(Nc2ccnc(CO)c2)ncc1Cl (stereo not shown)  remaining activity (LCK; enzyme activity; inhibitor; 1 µM): 41%
COc1cccc2c(N3CCC(CCP(=O)(O)O)CC3)ncnc12  residence time (Ectonucleotide pyrophosphatase/phosphodiesterase family member 1 (ENPP1, Homo sapiens, UniProt P22413); binding; SPR): 8.73 min
C1=C/COCc2cc(ccc2OCCN2CCCC2)Nc2nccc(n2)-c2cccc(c2)COC/1  remaining binding (Proto-oncogene tyrosine-protein kinase receptor Ret (RET, Homo sapiens, UniProt P07949, V804M); binding; 0.1 µM): 84%
CCCCC(=O)Nc1ccc(-c2ccc3ncn(CCF)c(=O)c3c2)cn1  inhibition (PIP4K2C; binding; competition with immobilised ligand; 0.5 µM): 97.5%
C#Cc1cc(-c2cc(Nc3nc(N[C@@H](C)c4ccc(F)cn4)ncc3Cl)n[nH]2)ccc1C=O  inhibition (MAP3K10; enzyme activity; inhibitor; 0.2 µM): 54.5%
COc1cc(/C=N/NC(=S)NN=Cc2ccc([N+](=O)[O-])o2)ccc1Oc1ccnc2cc(Cl)ccc12  IC20 (Aldo-keto reductase family 1 member B1 (AKR1B1, Homo sapiens, UniProt P15121); enzyme activity; inhibitor): 1.65 µg/mL (≈ 3.14 µM)
Cc1cc(O)c(-c2ccc([C@@H](C)CN(C)C)cc2)c2c1[nH]c(=O)c1sccc12  inhibition (MAP3K10; enzyme activity; inhibitor; 0.1 µM): -11.7%
CNC(=O)c1ccccc1Nc1nc(Nc2ccc(CO)cc2)ncc1Cl  remaining activity (LCK; enzyme activity; inhibitor; 1 µM): 1.89%
CCCCC(=O)Nc1ccc(-c2ccc3ncn(CCC)c(=O)c3c2)cn1  remaining binding (Dual specificity mitogen-activated protein kinase kinase 4 (MAP2K4, Homo sapiens, UniProt P45985); binding; competition with immobilised ligand; 0.5 µM): 100%
C#Cc1cnc(Nc2ccnc(CO)c2)nc1Nc1ccccc1S(C)(=O)=NC#N (stereo not shown)  remaining activity (LCK; enzyme activity; inhibitor; 1 µM): 14.6%
N[C@@H](CC(=O)O)C(=O)O  ΔTm (Electrogenic aspartate/glutamate antiporter SLC25A13, mitochondrial (SLC25A13, Homo sapiens, UniProt Q9UJS0); thermal stability; DSF; 1 mM): ~3 °C
CCCC(=O)Nc1ccc(-c2ccc3ncn(CCC)c(=O)c3c2)cn1  inhibition (PIP4K2C; binding; competition with immobilised ligand; 0.5 µM): 99.5%
COc1ccc2oc(-c3ccc4nc(N)oc4c3)c/c(=N\c3ccccc3NC(=O)CCN)c2c1  remaining binding (Serine/threonine-protein kinase 38 (STK38, Homo sapiens, UniProt Q15208); binding; 1 µM): 104%
